Data on 3 compounds can be found in PMC4186684 (Molecular Pharmaceutics, 2014).

A word on the MIC: it is the smallest concentration in the dilution series that meets the test's criterion for growth inhibition.

For data set [1], the system named is SK-OV-3 cells. Briefly: Confocal laser scanning microscopy of cellular uptake. The format is cell-based, human. The following applies: 10 μM, 1 h at 37 °C, Opti-MEM I, 488 nm excitation. A digest of the protocol:
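SK-OV-3 cells were seeded on coverslips in complete EMEM at 1 × 10⁵ cells/well and held at 50% confluency. Medium was replaced with fluorescein-labeled test peptide in Opti-MEM I reduced serum medium for 1 h at 37 °C. Cells were washed three times with PBS containing Ca/Mg and mounted. Imaging used 488 nm argon laser excitation and a 505–530 nm band-pass filter. FAM served as the comparison.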

Data set [2] relates to P. aeruginosa (PAO1). Briefly: MIC by broth microdilution. The format is cell-based. To be noted: Pseudomonas aeruginosa. In a few lines:
(§1)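 Cultures were grown overnight in tryptic soy broth at 37 °C, shaken at 175 rpm, then diluted from 1 × 10⁸ to 1 × 10⁵ CFU/mL. Peptides were 5 mM stocks in water, or in 50 mM NH₄HCO₃ for poorly soluble ones. Test compound was mixed 1:39 (v/v) with the suspension, serially 2-fold diluted and incubated statically overnight at 37 °C. MIC was the lowest concentration with no visible growth, in triplicate. Controls were tetracycline (MRSA) and tobramycin (P. aeruginosa).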

Data set [3] has as its system MRSA (ATCC 43300). Nature of the data set: MIC used as basis of the time-kill studies. The data set is classed as cell-based. The following applies: Staphylococcus aureus, ATCC43300|MRSA.
In data set [4] the test system is methicillin-resistant S. aureus (MRSA, ATCC 43300). Nature of the data set: MIC by broth microdilution. The data set is classed as cell-based. The following applies: Staphylococcus aureus, ATCC43300|MRSA. A digest of the protocol: as §1
In general terms: In broth dilution the organism is exposed to a series of concentrations in liquid medium.

The subject of data set [5] is E. coli (ATCC 35218). Nature of the data set: MIC used as basis of the time-kill studies. The data set is classed as cell-based. To be noted: Escherichia coli, ATCC35218.

In brackets after ≈: the same amount, converted by molar mass.

Turning to 5(6)-Carboxyfluorescein [FAM], the “intracellular fluorescence / localisation (CLSM)” value in data set [1] was “no significant fluorescence”.
With `NC[C@H]1O[C@H](O[C@H]2[C@H](O)[C@@H](O[C@H]3O[C@H](CO)[C@@H](O)[C@H](N)[C@H]3O)[C@H](N)C[C@@H]2N)[C@H](N)C[C@@H]1O` [tobramycin], 0.731 µg/mL (≈ 1.56 µM) was the least that counted as inhibitory in data set [2] (MIC).
For `CN(C)[C@@H]1C(O)=C(C(N)=O)C(=O)[C@@]2(O)C(O)=C3C(=O)c4c(O)cccc4[C@@](C)(O)[C@H]3C[C@@H]12` [tetracycline], the MIC in data set [3] worked out at 0.5 µg/mL (≈ 1.13 µM); in data set [4], 0.156 µg/mL (≈ 0.351 µM); in data set [5] it was 2 µg/mL (≈ 4.5 µM).
